This is a sample that favours compounds with a hit; in the whole collection about 4.3% have one here.
Rtt109 HAT inh – inhibitors of C. albicans Rtt109/Vps75 HAT, primary screen, biochemical, ThioGlo CoA-SH fluorescence, plate reader; Histone acetyltransferase RTT109 (Candida albicans (strain SC5314 / ATCC MYA-2876)), …; purified Rtt109/Vps75, 4 h; inhibition, % at 34.9 µM; hit rate 0.16% among 330,000; AID 540336, 2011;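 active = inhibition of at least 50% in every replicate; inconclusive = best replicate reaches 50% inhibition but some replicates fall short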
Target sequence (Q5AAJ8 whole entry, looked up): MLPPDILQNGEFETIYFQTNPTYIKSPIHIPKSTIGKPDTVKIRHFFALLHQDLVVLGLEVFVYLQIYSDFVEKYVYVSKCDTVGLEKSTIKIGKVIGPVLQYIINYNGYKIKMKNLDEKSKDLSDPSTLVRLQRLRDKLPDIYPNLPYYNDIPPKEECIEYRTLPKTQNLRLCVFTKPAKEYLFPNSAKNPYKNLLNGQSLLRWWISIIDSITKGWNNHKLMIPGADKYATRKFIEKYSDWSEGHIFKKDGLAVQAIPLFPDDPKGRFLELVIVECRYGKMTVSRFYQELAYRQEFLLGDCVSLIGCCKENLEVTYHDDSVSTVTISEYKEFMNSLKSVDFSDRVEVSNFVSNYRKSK
CAL PDZ FP-1 – untagged CAL PDZ binding inhibitors, primary screen, biochemical, fluorescence polarization, HTS. AID 602252, 2012. hit rate 0.92% among 300,000. Golgi-associated PDZ and coiled-coil motif-containing protein (Homo sapiens), Q9HD26. purified CAL PDZ, TMR-peptide fluorescence polarization, 1 h. inhibition, % at 24.9 µM;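 active = mean inhibition of at least 30% with at least half of replicates also reaching 30%; inconclusive = no clear call, values can overlap the other calls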;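 also: 0% = DMSO neutral control and 100% = excess unlabeled competitor peptide PRC23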
ALR inh – inhibitors of human ALR sulfhydryl oxidase, primary screen, biochemical, H2O2 detection, HRP-luminol luminescence, single point; purified ALR, DTT oxidation; FAD-linked sulfhydryl oxidase ALR (Homo sapiens), P55789; hit rate 3.8% among 290,000; inhibition, % (concentration not given with the values);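 active = mean replicate inhibition above about 79%, with every replicate also reaching it, limit read from the data; inconclusive = only one of the two criteria met; inactive = mean below limit and not every replicate reaching it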
Target sequence (P55789 whole entry, looked up): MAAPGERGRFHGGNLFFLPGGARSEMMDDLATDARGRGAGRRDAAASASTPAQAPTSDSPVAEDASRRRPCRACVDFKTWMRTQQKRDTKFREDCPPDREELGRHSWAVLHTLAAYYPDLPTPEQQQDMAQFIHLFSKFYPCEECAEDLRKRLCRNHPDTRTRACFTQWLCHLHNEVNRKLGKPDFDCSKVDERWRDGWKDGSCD
CAL PDZ FP-2 – CAL PDZ peptide-binding inhibitors, primary screen, biochemical, fluorescence polarization, Cer-tagged CAL PDZ, HTS; Golgi-associated PDZ and coiled-coil motif-containing protein (Homo sapiens), Q9HD26; purified CAL PDZ, TMR-peptide fluorescence polarization, 1 h; inhibition, % at 20 µM; hit rate 0.02% among 330,000; AID 504414, 2011;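 active = highest replicate inhibition of at least 40%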;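 also: plate controls were DMSO neutral control wells for no effect and unlabeled competitor peptide control wells for full effect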
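Material – purified CerCALP PDZ construct · Detection – FP readout, S and P plane fluorescence · Measure – percent inhibition from loss of millipolarization · Controls – unlabelled peptide for full inhibition, DMSO wells as neutral · Probe or stimulus – TMR-labelled reporter peptide T*-PRC34 bound in PDZ groove · Times – 1 h at RT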
Dyrk1A ADPGlo – rat Dyrk1A kinase inhibitors, primary screen, biochemical, single point, plate reader; hit rate 0.43% among 310,000; AID 504441, 2011; ADP-Glo luminescence, NFATc1 peptide; inhibition, % at 12.5 µM; in the data active = inhibition above about 50%;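 also: plate controls were vehicle with enzyme for no effect and no enzyme for full effect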
Active calls of the source: *; i = inactive; u = inconclusive; x = no result given.

SMILES | Rtt109 HAT inh | CAL PDZ FP-1 | ALR inh | CAL PDZ FP-2 | Dyrk1A ADPGlo
CCc1cc(C(=O)NNC(=O)CCN2CCN(c3ccccc3)CC2)sc1C | -12.0 | -0.1 | 1.5 | -0.8 | 1.3
COc1ccc(CCNC(=O)C(=O)c2c(C)[nH]c3ccccc23)cc1 | 7.7 | -2.4 | -1.7 | -2.1 | 0.5
C=C(C)n1c(=O)n(Cc2ccccc2C)c2ccccc21 | -6.6 | 3.4 | -3.3 | 0.4 | -3.5
CCC1CCCCN1CCCNC(=O)CS(=O)(=O)Cc1nc(-c2cccc(OC)c2)oc1C (centres undefined) | 20.4 | 0.3 | 98.4* | 0.0 | 0.7
O=C(CN(Cc1ccco1)C(=O)CNS(=O)(=O)c1ccc(F)cc1)NCc1ccccc1 | -4.0 | -4.6 | 2.7 | -0.9 | 2.9
O=[N+]([O-])c1ccc(CSCc2ccc([N+](=O)[O-])cc2)cc1 | -0.8 | -0.4 | x | 0.1 | 0.3
CCOCC(=O)Nc1nc2ccc(C)cc2s1 | -0.7 | 0.8 | 97.3* | 0.9 | 48.6
Cc1ccc(N/N=C/c2ccc(N3CCOCC3)cc2)cc1C | -2.2 | 1.7 | 98.6* | -0.7 | 3.4
O=[N+]([O-])c1cc(S(=O)(=O)N2CCOCC2)ccc1NS(=O)(=O)c1ccccc1 | -6.0 | 45.8* | -2.8 | -0.2 | 0.4
O=C(CC(=O)N/N=C/c1ccc(C(=O)O)cc1)NCCc1ccccc1 | 1.2 | -4.4 | 0.4 | -0.9 | -2.6
Cc1nn(C)cc1C(=O)/C=C/c1ccc([N+](=O)[O-])cc1 | 13.1 | x | 84.3* | -0.7 | -4.0
O=C(Oc1coc(CSc2nnc(NC(=O)C3CC3)s2)cc1=O)c1c(F)cccc1F | 30.5 | -4.4 | 96.5* | -2.7 | -0.4
O=C(CN1CCN(Cc2cccc(F)c2)CC1)Nc1ccccc1F | -3.9 | -0.6 | -1.6 | -0.6 | -1.9
CC1=C(C(=O)OC2CCCCC2)C(c2ccccc2)NC(=O)N1 (centres undefined) | 2.1 | -1.1 | 96.9* | -0.8 | 4.6
CCC(C)Nc1nc2c(c(=O)[nH]c(=O)n2C)n1CCCc1ccccc1 (centres undefined) | -1.2 | -6.6 | 82.3* | -19.0 | -4.5
COc1cccc(N2CCN(C(=O)c3ccc(CS(=O)c4ccc(Cl)cc4)o3)CC2)c1 (centres undefined) | 9.4 | 0.9 | 87.9* | -2.0 | x
O=C(CSc1ccc2ccccc2n1)N/N=C/c1ccc(O)cc1 | 2.5 | 0.0 | 99.3* | -0.5 | 32.2
COc1cccc(-c2nn(-c3ccc(C)cc3)cc2C(=O)N(C)CC(=O)Nc2cccc(F)c2)c1 | -5.5 | 47.3* | 0.2 | 0.0 | x
CN1CC(C(=O)Nc2ccc(F)c(Cl)c2)CC1=O (centres undefined) | -4.4 | -0.4 | -11.0 | x | -5.3
COc1ccccc1CCC(=O)OCC(=O)NC1CCCCC1 | -2.7 | 1.5 | -2.3 | -0.9 | x
CC(/C=N/NC(=O)c1ccccc1F)c1ccccc1 (centres undefined) | -16.6 | -2.7 | -8.2 | -1.3 | -5.3
O=C1c2cccc3c([N+](=O)[O-])ccc(c23)C(=O)N1O | -3.6 | -5.7 | 89.9* | 0.3 | 2.8
COc1cccc(OC)c1C(=O)Nc1cccc(-c2ccc(N3CCOCC3)nn2)c1 | 51.5* | -11.5 | -11.7 | -6.4 | 9.5
COc1cc(OC)c(S(=O)(=O)Nc2ccc(C)cn2)cc1NC(C)=O | 7.7 | -2.5 | -22.7 | -0.5 | 4.4
CC(C)CC(=O)N=Nc1c(O)[nH]c2ccccc12 | x | -7.2 | -2.9 | -3.3 | -18.7
SMILES | Rtt109 HAT inh | CAL PDZ FP-1 | ALR inh | CAL PDZ FP-2 | Dyrk1A ADPGlo
COc1ccc(CCNC(=O)c2cc(-c3cc(C)ccc3O)n[nH]2)cc1OC | -0.1 | -5.4 | 95.5* | -0.6 | 5.2
O=C(NCCN1CCOCC1)c1ccccc1N1C(=O)[C@@H]2Cc3c([nH]c4ccccc34)C(c3ccccc3)N2C1=O (some centres undefined) | 12.2 | 2.0 | 99.2* | -0.8 | 4.7
Cc1ccc(C(=O)NCc2ccc3c(c2)OCO3)cc1C | -1.8 | -1.0 | -4.9 | -0.8 | 5.2
COCCCNC(=O)CS(=O)Cc1nc(-c2ccccc2C)oc1C (centres undefined) | 11.4 | x | 99.2* | 0.0 | -4.9
CCCC(=O)Nc1sc2c(c1C(=O)Nc1ccccn1)CCCC2 | 8.1 | 0.1 | 96.8* | 0.3 | x
Cc1ccc(-c2cc(NC(=O)CCl)n(-c3ccccc3)n2)cc1 | 1.0 | -5.5 | 12.2 | -2.8 | 2.3
c1ccc2nc(N3CCCC3)c(N3CCCC3)nc2c1 | 1.1 | -1.2 | 98.6* | -2.2 | 6.6
CCN(CC)c1ccc(/C=C/c2cccc[n+]2C)c(OC)c1 | 3.2 | -12.5 | 98.7* | -1.8 | 2.9
Cc1ccc(S(=O)(=O)N2CCC(C(=O)OCC(=O)N(Cc3ccccc3)C(C)(C)C)CC2)cc1C | 6.4 | -4.4 | x | -0.8 | 21.3
O=C(CCn1cnc2ccccc21)N/N=C/c1ccccc1O | -6.4 | 3.1 | 29.0 | -0.6 | 6.5
CCCCNC(=O)CN(c1cccc(Br)c1)S(C)(=O)=O | 3.5 | -4.3 | -5.2 | 0.4 | -8.9
Cc1cc(C)c2nc(N(CCCN(C)C)C(=O)c3ccc4c(c3)CCCC4)sc2c1 | x | x | -39.9 | x | x
COc1cccc(NC(=O)c2cc(OC)c(OC)c(OC)c2Br)c1 | x | -3.1 | 97.2* | -1.6 | -0.2
Cn1cnnc1SCC(=O)c1c(N)n(Cc2ccccc2)c(=O)n(C)c1=O | -9.2 | -6.3 | -6.7 | -0.4 | 0.8
O=C(Nc1ccc(Cl)c([N+](=O)[O-])c1)c1ccc2c(c1)OCCO2 | -4.8 | 30.3* | -14.1 | 17.2 | 1.1
CCc1ccc2nc(N(CCN(C)C)C(=O)c3ccc4ccccc4c3)sc2c1 | 7.5 | 69.0* | -3.2 | -1.6 | 0.1
Cc1ccc(N(C(=O)Cn2nnc(-c3ccc(F)cc3)n2)C(C(=O)NC(C)(C)C)c2ccncc2)cc1 (centres undefined) | x | -3.3 | x | -1.2 | 2.7
Cc1c(O)ccc2c(CN3CCOCC3)cc(=O)oc12 | i | x | 88.1* | 0.1 | 49.4
Cc1nc2c3ccccc3nc(NNC(=O)CCC(=O)NC3CCCC3)n2n1 | -1.6 | -6.9 | 78.5* | -2.5 | -2.1
COc1cc(C(=O)NCC(=O)N2CCN(S(=O)(=O)c3cc(C)ccc3C)CC2)cc(OC)c1OC | -3.4 | -2.4 | 1.4 | -2.7 | -0.6
CC1CN(S(=O)(=O)c2cccc(C(=O)Nc3cc(Cl)ccc3N3CCOCC3)c2)CC(C)O1 (centres undefined) | -12.9 | -7.4 | -1.4 | -0.4 | -2.8
COc1ccc(Br)cc1/C=N/Nc1cccc(C(=O)O)c1 | 12.7 | -2.0 | x | -2.5 | 1.9
O=S(=O)(NCC1CCC(NS(=O)(=O)c2c(F)cccc2F)CC1)c1ccc2c(c1)OCCO2 (centres undefined) | -17.6 | -0.4 | 4.7 | 0.2 | 4.8
OCC1(CCOc2ccccc2)CCN(Cc2cccn2-c2ncccn2)CC1 | -9.0 | 55.8* | 1.8 | -0.6 | 3.0

Screening results deposited in PubChem BioAssay by Broad Institute.
